This is a sample that favours compounds with a hit; in the whole collection about 2.4% have one here.
PfM18AAP inh-1: PfM18AAP inhibitors, malaria aminopeptidase, primary screen, biochemical, QFRET, recombinant enzyme; M18 aspartyl aminopeptidase (Plasmodium falciparum 3D7); H-Glu-NHMec fluorogenic cleavage; inhibition, % at 7.35 µM; 1.2% of 290,000 active; AID 1822, 2009;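 active means inhibition above the campaign mean inhibition over all tested compounds plus 3 SD, cut at about 28% in these data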;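 further: 0% = plate median of test compound wells and 100% = 2 mM ZnCl2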
IMP-1 inh: IMP-1 metallo-beta-lactamase inhibitors, primary screen, biochemical, epi-absorbance readout, Pseudomonas aeruginosa enzyme; 0.45% of 290,000 active; AID 1556, 2009; purified IMP-1, nitrocefin hydrolysis, epi-absorbance fluorescence; inhibition, % at 5.6 µM;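 active means inhibition above the mean plus 3 SD of all compounds in the same screening run, cut at about 4.5% in these data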;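 further: 0% = IMP-1 with DMSO and 100% = DMSO wells lacking enzyme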
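System: Purified recombinant IMP-1 metallo-beta-lactamase enzyme | Measured by: Fluorescence quenching readout, ex 480/em 530 nm | Replication: Singlicate | Incubation: 15 min preincubation plus 25 min reaction at 25 °C | Evaluation: Percent inhibition from optical density relative to buffer-blank wells | Benchmarks: DMSO with and without IMP-1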
VIM-2 inh: VIM-2 metallo-beta-lactamase inhibitors, primary screen, biochemical, epi-absorbance readout, Pseudomonas aeruginosa enzyme. purified VIM-2, nitrocefin hydrolysis, epi-absorbance fluorescence. inhibition, % at 5.6 µM. 0.89% of 290,000 active;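 active means inhibition above the mean of all tested compounds plus 3 SD, cutoff set per screening run, cut at about 7.5% in these data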;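 further: red hydrolysis product quenches plate fluorescence so inhibitors raise well fluorescence; 0% = enzyme with DMSO and 100% = DMSO without enzyme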
sPLA2-III inh: human group III sPLA2 inhibitors, primary screen, biochemical, QFRET, BODIPY PC-A2 liposome substrate | Group 3 secretory phospholipase A2 (Homo sapiens), Q9NZ20 | QFRET BODIPY PC-A2 liposome hydrolysis, fluorescence | inhibition, % at 12.2 µM | 0.56% of 370,000 active | AID 743126, 2013;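 active means inhibition above mean plus 3 SD of compounds lying within the high and low control bounds, cut at about 19% in these data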;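 further: 0% = median of test compound wells and 100% = no enzyme DMSO wells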
PfM18AAP inh-2: PfM18AAP inhibitors, malaria aminopeptidase, confirmation, biochemical, QFRET, recombinant enzyme, triplicate; shares compounds with PfM18AAP inh-1; H-Glu-NHMec fluorogenic cleavage; inhibition, % at 7.35 µM; 28% of 2,400 active; AID 2170, 2009;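 active means mean inhibition over replicate wells above the hit cutoff set for the earlier primary screen, cut at about 29% in these data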;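 further: 0% = median of test compound wells and 100% = 2 mM ZnCl2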
CTSL1 confirm: cathepsin L1 inhibitors, retest, confirmation, counter-screen for PFM18AAP inhibitor project, biochemical, QFRET, triplicate; shares compounds with PfM18AAP inh-1; purified cathepsin L1, Z-Leu-Arg-MCA fluorescence; inhibition, % at 5.96 µM; AID 2178, 2009; 2,400 tested, under 10 active;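 active means average inhibition across replicates above the hit cutoff set in the earlier primary screen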;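 further: 0% = median of test compound wells and 100% = Z-Phe-Ala-diazomethylketone 1 µM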
Target sequence (P07711 whole entry, looked up): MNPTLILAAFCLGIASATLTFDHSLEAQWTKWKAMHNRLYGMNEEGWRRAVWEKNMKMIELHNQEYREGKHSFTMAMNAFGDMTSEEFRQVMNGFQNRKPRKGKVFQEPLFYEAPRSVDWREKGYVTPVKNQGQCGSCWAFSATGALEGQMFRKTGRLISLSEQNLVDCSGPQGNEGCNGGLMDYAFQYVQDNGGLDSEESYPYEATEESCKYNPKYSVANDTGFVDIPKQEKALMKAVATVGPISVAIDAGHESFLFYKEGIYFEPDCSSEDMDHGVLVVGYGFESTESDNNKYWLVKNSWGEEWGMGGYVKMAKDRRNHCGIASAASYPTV
Numbers without * were called inactive; nt = no result given.

SMILES	PfM18AAP inh-1	IMP-1 inh	VIM-2 inh	sPLA2-III inh	PfM18AAP inh-2	CTSL1 confirm
O=C(NC(=S)Nn1cnnc1)c1ccccc1Cl	83*	-4	-3	2	52*	-7
C[C@H]1CN([C@@H](C)CO)C(=O)c2cc(C#CC3(O)CCCC3)cnc2O[C@H]1CN(C)C(=O)C1CC1	nt	nt	nt	-5	nt	nt
Oc1ccc(/C=N/Nc2cccc(Cl)n2)c(O)c1	58*	0	-3	-45	57*	7
Cc1cccc(C)c1NC(=O)CSCC(=O)O	-4	-3	-2	-3	nt	nt
O=C(Nc1nc2ncccn2c1-c1ccc(C(F)(F)F)cc1)c1ccccc1	nt	nt	nt	11	nt	nt
CCOC(=O)CC[C@H]1CC[C@]2(CCCN(C3CCCCC3)C2)O1	nt	nt	nt	4	nt	nt
CC(C)CNC(=O)OCc1cn(Cc2ccccc2C(F)(F)F)nn1	nt	nt	nt	2	nt	nt
Cc1cccc(NC(=O)c2ccc(NC(=O)c3ccccc3Br)cc2)c1	4	1	0	-1	nt	nt
NC(=O)COC(=O)CCCc1c[nH]c2ccccc12	-4	0	-1	-8	nt	nt
CCOC(=O)c1c(N)sc2c1C1CCN2CC1	50*	-2	-1	19	10	3
CC(C)C[C@H]1CN(CCCC[C@@H]2CNC(=O)C(=O)N2CC2CCCCC2)C(=O)C(=O)N1Cc1ccccc1	nt	nt	nt	-10	nt	nt
Cc1cccc(C(=O)N[C@@H]2CC[C@@]34CCCN3C(=O)CCC[C@H]4[C@H]2C)c1	nt	nt	nt	14	nt	nt
O=C1NC[C@@H](CCCCN2C[C@H](Cc3ccc(O)cc3)N(Cc3ccccc3)C(=O)C2=O)N(CCc2ccc(O)cc2)C1=O	nt	nt	nt	-4	nt	nt
C=CCc1cccc(/C=N/c2ncn[nH]2)c1O	57*	-3	-2	-2	43*	-4
COc1cc(-c2cc(=O)c3c(O)c(OC)c(OC)c(O)c3o2)ccc1O	49*	-2	1	2	32*	3
O=C1/C(=C/c2ccc(S(=O)(=O)O)cc2S(=O)(=O)O)CCc2ccccc21	nt	nt	nt	3	nt	nt
COC(=O)C[C@H]1CC[C@H]2[C@H](COc3ccc(NC(=O)Nc4ccccc4F)cc3C(=O)N2C)O1	nt	nt	nt	6	nt	nt
COc1ccc(Nc2nc(N/N=C/c3ccc(N(C)C)cc3)nc(C)c2[N+](=O)[O-])cc1	49*	-3	-1	13	-53	-1
CC1CCCN(C(c2ccccc2)c2sc3ncnn3c2O)C1 (centres undefined)	55*	0	0	-27	-28	1
CCOC(=O)C(C)Sc1nc2c(c(=O)[nH]c(=O)n2C)n1C/C=C(/C)Cl (centres undefined)	37*	-2	0	0	3	3
CN1CCN(c2ccccc2NC(=O)c2ccc(N3CCCCC3)c([N+](=O)[O-])c2)CC1	4	0	-1	-8	nt	nt
COc1cc(/C=N/NC(=S)Nc2cccc(S(=O)(=O)N(C)C)c2)cc(OC)c1O	43*	-3	2	7	26	-1
COc1ccc(S[C@]2(C(=O)N(C)C)CC(=O)N(C(=O)/C=C/c3ccccc3)[C@@H]2c2ccc(OC)cc2)cc1	nt	nt	nt	-6	nt	nt
Cc1ccc(/C=C2/SC(=S)N(C3CCCCC3)C2=O)o1	24	0	-4	-2	nt	nt
O=C(O)c1cc(S(=O)(=O)O)cc(Nc2c3ccccc3nc3ccccc23)c1O	35*	-2	0	-1	-27	0
SMILES	PfM18AAP inh-1	IMP-1 inh	VIM-2 inh	sPLA2-III inh	PfM18AAP inh-2	CTSL1 confirm
Cc1ccc(S(=O)(=O)Nn2cnnc2)cc1	65*	-1	2	-2	56*	-2
Cn1c(=O)[nH]c(=O)c2c1nc(N1CCNCC1)n2Cc1ccccc1	-5	-2	-1	0	nt	nt
COc1ccc(/C=C2\SC(=S)N(N3C(=O)CCC3=O)C2=O)cc1O	32*	3	1	2	-41	4
O=C(Nc1ccc(Cl)c(Cl)c1)Nn1cnnc1	76*	-2	0	-4	71*	-1
Cc1cccc(C(=O)Nc2ccc(C(=O)N/N=C/c3ccc(C)o3)cc2)c1	42*	-2	-5	0	-31	3
Clc1cc(Cl)cc(Nc2ncn[nH]2)c1	45*	-3	-3	-14	36*	-4
CN(Cc1ccccc1)C(=O)OCc1cn(Cc2ccc(F)c(F)c2)nn1	nt	nt	nt	-2	nt	nt
Cc1ccc(C(=O)NCc2ccc(Cl)cc2)cc1S(=O)(=O)N1CCCCC1	nt	nt	nt	-5	nt	nt
CCN(CC)c1ccc(/C=N/NC(=O)OC)c(O)c1	19	-4	-6	-2	nt	nt
O=C(COc1ccc([N+](=O)[O-])cc1)Nn1cnnc1	41*	1	0	5	-19	-1
Cc1ccc(NC(=O)COC(=O)c2nn(C)cc2Cl)cc1	3	-5	-2	-1	nt	nt
O=C(O)c1ccccc1C=NNc1ccc([N+](=O)[O-])cn1	nt	nt	nt	13	nt	nt
CC1(C)CC(=O)C(C2C3=C(CC(C)(C)CC3=O)Oc3c(Br)cc(Br)cc32)=C(O)C1 (centres undefined)	0	0	0	-1	nt	nt
O=C(NCCN1CCOCC1)c1cc(-c2ccc(F)cc2)on1	-3	-4	-1	3	nt	nt
COC(=O)C1=C/C=C\CN(C(c2ccccc2)c2ccccc2)/C=C\1C(=O)OC	nt	nt	nt	-5	nt	nt
COc1ccc(C2C=C(c3ccc(C)c(C)c3)Nc3ncnn32)c(OC)c1OC (centres undefined)	11	0	-1	-8	nt	nt
CCCCN(CCCC)S(=O)(=O)c1ccc(NC(=O)c2ccc([N+](=O)[O-])cc2Cl)cc1	-10	-4	-3	0	nt	nt
Cc1[nH]n(-c2ccccc2)c(=O)c1N=Nc1ccc2c(c1)OCCO2	-16	-1	1	5	nt	nt
C[C@H](NC(=O)OCc1ccccc1)P(=O)(O)O	nt	nt	nt	0	nt	nt
Cc1cc(C)nc(NNC2=CC(=[N+]3CCCC3)CCC2)n1	57*	-5	-3	2	45*	3
Cc1cc(NC(=O)CSCC(=O)N(c2cccc(Cl)c2)C(C(=O)NC2CCCCC2)c2ccc(O)c(O)c2)no1 (centres undefined)	57*	-3	0	-27	43*	0
Nc1nc(Sc2ccc([N+](=O)[O-])cc2[N+](=O)[O-])n[nH]1	57*	-3	-3	1	56*	1
COc1ccc(Cl)cc1C(=O)Nn1cnnc1	37*	-2	-2	4	28	-4
NNc1ncnc2c1cnn2-c1ccccc1	36*	-6	0	-2	-3	-1

Compound activity deposited in PubChem by The Scripps Research Institute Molecular Screening Center.
